# High-throughput results as filed in PubChem.
# An excerpt weighted towards active compounds, which were near 4.7% of everything screened.
# MC4R antagonist: blocks human MC4R cAMP signaling | P32245 | MC4R-expressing cells, MTII-stimulated cAMP, LANCE TR-FRET | inhibition, % at 6.5 µM | 360,000 tested, 0.48% active | AID 540295;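 active = inhibition above its plate's cutoff, the mean of tested wells on that plate plus 3 SD, cut at about 29% in these data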;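 note: 0% = Melanotan II alone and 100% = Melanotan II plus saturating MCL0020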
# Target sequence (P32245 whole entry, looked up): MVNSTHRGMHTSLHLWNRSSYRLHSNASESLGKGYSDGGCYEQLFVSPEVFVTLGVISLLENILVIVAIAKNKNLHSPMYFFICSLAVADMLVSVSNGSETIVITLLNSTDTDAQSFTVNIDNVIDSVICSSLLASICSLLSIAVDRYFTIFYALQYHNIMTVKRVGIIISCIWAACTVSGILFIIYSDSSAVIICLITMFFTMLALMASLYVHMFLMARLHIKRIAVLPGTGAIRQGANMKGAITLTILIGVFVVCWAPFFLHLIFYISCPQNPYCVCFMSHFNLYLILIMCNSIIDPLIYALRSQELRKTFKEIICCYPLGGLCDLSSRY
#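 material = U2OS cells stably expressing human melanocortin 4 receptor (MC4R) | also added = Melanotan II challenge | dosing = single nominal compound dose of 6.5 µM | detection = TR-FRET with Eu-cAMP and labeled anti-cAMP, 671 nm | replication = singlicate | timing = compound 30 min, challenge 1 h, detection 1 h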
# AHR act: activates the human aryl hydrocarbon receptor | P35869 | AID 2796 | AHR-responsive luciferase reporter cells, luminescence | 320,000 tested, 2.5% active | activation, % at 5 µM; in the data active = activation above about 47%;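 note: 0% = vehicle wells and 100% = reference agonist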
# HTR2A ag: agonists of mouse serotonin 5-HT2A receptor (HTR2A); CHO-K1 mHTR2A beta-arrestin complementation, luminescence; percent of 30 µM serotonin response; AID 624169; activation, % at 7.6 µM; P35363; 360,000 tested, 0.66% active;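 active = activation above a run cutoff, the mean activation of all tested compounds plus 3 SD, cut at about 14% in these data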;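 note: 0% = plate median of compound wells and 100% = 30 µM serotonin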
# GAA850 FXN act: activators of GAA850 frataxin (FXN) promoter; activation, % at 6 µM; AID 540364; 360,000 tested, 0.56% active; HEK293 lucGAA850 FXN promoter luciferase reporter, 24 h; percent of 10 µM SAHA response;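 active = activation above the average of all compounds screened plus 3 SD, cutoff fixed separately per campaign, cut at about 7.5% in these data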;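 note: 0% = DMSO wells and 100% = 10 µM SAHA wells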
# MC4R ag barr: activates human MC4R beta-arrestin recruitment; AID 540308; 360,000 tested, 0.98% active; P32245; activation, % at 8.9 µM; U2OS MC4R beta-arrestin complementation, luminescence; percent of melanotan II response, DMSO zero;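 active = activation above a per-plate cutoff, the mean activation of sample wells on that plate plus 3 SD, cut at about 8% in these data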
# Numbers without * were called inactive; · = no result given.
SMILES,MC4R antagonist,AHR act,HTR2A ag,GAA850 FXN act,MC4R ag barr
COc1ccc2nc(-c3ccccc3)cc(OC)c2c1,5.4,64.4*,0.8,5.7,4.0
CCOc1ccc(-c2cn(-c3ccccc3OC)c(=S)[nH]2)cc1,-9.6,21.9,1.0,-3.2,-0.3
O=C1N/C(=C/c2ccc(N3CCOCC3)cc2)C(=O)N1Cc1ccc(F)cc1,3.9,50.9*,1.8,-2.0,8.2
O=c1c(-c2ccco2)nc2ccccc2n1C(c1ccccc1)c1nc2ccccc2[nH]1 (centres undefined),·,·,-1.7,·,·
CS(=O)(=O)c1ccc2nc(NC(=O)C3CC3)sc2c1,3.4,0.8,8.8,1.7,1.1
COC1=CC(=O)OC(c2ccc(C(F)(F)F)cc2)C1 (centres undefined),·,·,-2.5,·,·
CC1CN(C2CCCCC2)C(=O)NC1=O (centres undefined),3.0,·,-1.3,-0.2,-1.8
O=C(CCN1C(=O)/C(=C/c2ccc(Cl)cc2)SC1=S)NC1C=CS(=O)(=O)C1 (centres undefined),-1.8,-0.2,5.7,-1.4,0.4
Cc1ccc2nc3c(cc2c1)c(NC(=O)C1CCCO1)nn3CC(C)C (centres undefined),6.7,16.4,2.6,-0.4,0.2
COCCn1c(NC(=S)NC(=O)C23CC4CC(CC(C4)C2)C3)cc(=O)[nH]c1=O,-2.2,-2.6,-3.4,12.0*,-0.4
Cc1ccc(NC(=O)CSc2nc3c([nH]c4ccccc43)c(=O)n2C)cc1,-9.3,59.9*,-5.2,0.6,15.8*
O=C(NCCCn1ccnc1)c1ccccc1Cl,4.5,4.3,-0.4,2.8,-1.1
COc1ccc(Nc2cc(C)nc3c(C)cccc23)cc1OC,-3.9,67.7*,4.7,-0.7,1.8
Cc1noc(C(=O)N2CCN(c3ccc(F)cc3)CC2)c1Cl,4.3,47.7*,2.9,0.3,-1.0
CCOCCCNC(=O)c1c[nH]c2ccc(OCC)cc2c1=O,3.8,51.3*,-6.4,0.9,-1.5
COCCCn1nnnc1SCC(=O)N1c2ccccc2CC1C (centres undefined),6.9,5.3,-3.8,-0.3,-0.1
CC1=C(C(=O)N2CCOCC2)CC(CC(=O)NC2CC2)C(=O)N1Cc1ccccc1 (centres undefined),-3.8,·,-1.8,0.1,0.6
Cc1nc(SCc2nc3ccccc3[nH]2)c2oc3cc(Br)ccc3c2n1,-6.8,77.1*,-3.2,3.5,-1.1
Cc1ccccc1S(=O)(=O)N(C)C[C@@H]1OCc2cnnn2CCCC(=O)N([C@@H](C)CO)C[C@H]1C,9.4,·,2.0,-1.0,-0.1
NC(c1csc(Nc2ccc(C(F)(F)F)cn2)n1)C1CCCCC1 (centres undefined),2.8,·,5.4,-2.5,8.9*
O=C(Nc1nc(-c2ccccc2)cs1)c1cccs1,-1.2,3.9,-4.3,3.9,-1.4
Cc1occc1C(=O)Nc1cc(=O)n(C)c(=O)n1C,8.7,66.0*,3.2,0.9,0.1
COC(=O)N/N=C/c1ccccc1OCCOc1ccc(OC)cc1,-2.0,14.9,-4.4,0.6,-0.9
CCn1nc(C(=O)Nc2ccc(C)c(C)c2)c(Cl)c1Cl,3.1,12.1,1.4,3.7,8.7*
Cc1cccc(OCc2n(CC(=O)OC3CC(C)CCC3C(C)C)c3ccccc3[n+]2C)c1 (centres undefined),-3.0,0.1,-7.3,-1.6,22.9*
SMILES,MC4R antagonist,AHR act,HTR2A ag,GAA850 FXN act,MC4R ag barr
O=C(Nc1cnccn1)Nc1ccccc1Cl,12.3,46.8,5.1,3.1,-0.8
CC1CC(C)(C)OC(c2ccc(C(C)C)cc2)O1 (centres undefined),4.8,·,1.2,1.7,-0.3
FC(F)(F)c1ccc(N2CCN(Cc3ccc4c(c3)OCO4)CC2)nc1,2.4,-3.8,1.6,1.0,9.2*
OC(c1ccc(F)c(F)c1)c1ncc(-c2ccc(Cl)cc2)[nH]1 (centres undefined),6.3,·,6.3,0.1,3.0
COc1cc2c(cc1NC(=O)CSc1nccn1C)oc1ccccc12,11.4,77.8*,-7.7,2.1,-2.3
CN(CCc1ccccc1)C(=O)c1ccc(NC(=O)Cc2ccc(NC(=O)C3CCCN(C(=O)c4ccccc4)C3)cc2)cc1 (centres undefined),8.3,·,-1.5,-2.4,0.1
CC(C)Cc1cc(C(=O)Nc2cc(Cl)ccc2Cl)no1,7.4,15.6,-2.6,-1.4,4.3
COc1ccc(OC)c(CNn2c(-c3ccccc3F)nc3ccccc3c2=O)c1,3.9,20.2,1.0,-0.5,-0.4
COc1ccc(/C=C2\SC(N3CCCCC3)=NC2=O)cc1,10.5,48.5*,-1.1,1.1,0.3
CSc1snnc1-c1ccccc1,1.7,-0.2,-1.5,4.2,-1.8
CN1CCN(CCNC(=O)c2ccc(CS(=O)c3ccc(Br)cc3)o2)CC1 (centres undefined),3.2,·,1.1,-0.7,-0.3
Cc1cc2nc3n(c2cc1C)CCCN3,-4.7,72.5*,-3.6,0.7,-0.4
CCn1c(=N)n(CC(=O)c2ccc(Br)s2)c2ccccc21,0.1,47.6*,-5.0,0.8,1.2
Clc1ccc(/C=N/Nc2ncnc3ccccc23)cc1Cl,6.7,57.9*,0.1,7.0,0.8
O=C(Cc1ccccc1)N1CCN(c2ncccn2)CC1,3.4,-0.4,-1.3,1.8,-1.7
COc1ccc(N2CC(O)=C(c3nc4ccccc4s3)C2=N)cc1,9.3,26.1,0.9,-1.9,2.1
CN(CC(=O)Nc1ccccc1Cl)CC(=O)c1c(N)n(Cc2ccccc2)c(=O)n(C)c1=O,7.4,0.3,6.8,1.3,0.6
Cc1c(-c2cc(Br)ccc2O)nc2cc3c(cc2c1C)OCO3,-9.5,62.7*,1.4,4.3,1.1
CCn1nc(NC(=O)C2CCCO2)c2cc3cc(C)ccc3nc21 (centres undefined),-3.3,67.1*,-1.4,5.7,-0.8
c1ccc(CN2CCC3CC2c2c3cccc2N2CCOCC2)cc1 (centres undefined),·,·,0.9,·,·
Cc1sc(NC(=O)C2=COCCO2)nc1-c1ccc(F)cc1,1.8,51.8*,0.4,4.3,-0.6
C=CCOc1ccccc1CN(C(=O)CCl)c1ccc2c(c1)OCO2,9.3,43.1,-0.2,-9.0,15.3*
CNC(C)C#Cc1ccc2c(=O)c3c(OC)cccc3oc2c1 (centres undefined),·,96.9*,·,·,·
COCCN(C(=O)c1ccc(COc2ccccc2)o1)c1c(N)n(CC(C)C)c(=O)[nH]c1=O,0.2,0.6,3.4,-0.1,-1.2
C/C(=N\NC(=O)CNc1cccc(C)c1)c1ccc(Br)s1,-1.1,71.2*,-3.2,-1.7,0.6
COc1ccc(C2CC(c3ccccc3)=NN2C(=O)CCC(=O)O)cc1 (centres undefined),17.2,1.5,0.1,-1.3,0.3
O=C(NNC(=O)c1ccccc1OCc1ccccc1)c1ccccc1F,-3.8,53.3*,-2.9,3.9,-0.5
